Compound activity (PubChem BioAssay)
Shown are actives, neighbours in structure and some others; about 1.6% of the full set was active somewhere.
Neddyl block = inhibitors of human cullin neddylation | P61081+Q13564 | TR-FRET cullin neddylation, biochemical | calls only at 25 µM | 0.58% of 360,000 active | AID 651699; in the data active means inhibition above about 36%
FID counter = counter-screen for HCV NS3 helicase inhibitors: DNA intercalator displacement; 0.17% of 290,000 active; inhibition, % at 7.9 µM; AID 1845; DNA fluorescent intercalator displacement, fluorescence; in the data active means inhibition above about 37%;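 further: 0% = vehicle and 100% = reference compound; higher means more ethidium bromide displaced from hairpin DNA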
Apaf1 inhib = inhibitors of human Apaf-1 apoptosome | O14727 | reconstituted apoptosome caspase-3 activity, DEVD-Rh110 fluorescence | inhibition, % at 20 µM | 0.71% of 330,000 active | AID 489030; active means inhibition of at least 40% at 20 µM;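 further: plate controls were DMSO wells for no effect and DEVD-CHO caspase inhibitor wells for full effect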
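Material: reconstituted apoptosome with Apaf-1, cytochrome c, caspase-9, procaspase-3, dATP; medium: pH 7.5 Hepes buffer with CHAPS, BSA, DTT; also added: cytochrome c and DEVD-Rh110 substrate; timing: 30 min plus 50 min, RT; signal: Rh110 fluorescence intensity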
RAD54 branch = RAD54 (human) branch migration inhibition; Q92698; RAD54 Holliday junction branch migration, FAM/BHQ fluorescence; inhibition, % at 10.4 µM; 0.14% of 360,000 active; AID 602329;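 active means mean normalized replicate activity at least 40 and at least half of replicates scoring 40 or more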;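 further: 0% = median of neutral control wells and 100% = median of positive control wells; inhibitors cause a drop in the FAM fluorescence signal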
UBC13 inh = blocks human UBC13 polyubiquitin chain formation | P61088 | TR-FRET | inhibition, % at 20 µM | 0.47% of 330,000 active; in the data active means inhibition above about 45%, passing the limit was not always enough
Target sequence (P61088 whole entry, looked up): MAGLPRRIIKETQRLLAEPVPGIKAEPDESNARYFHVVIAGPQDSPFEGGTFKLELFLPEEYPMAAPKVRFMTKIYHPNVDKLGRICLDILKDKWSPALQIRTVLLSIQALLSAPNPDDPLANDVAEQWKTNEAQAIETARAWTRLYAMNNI
RAD52 anneal inh = blocks human RAD52 DNA annealing | recombinant RAD52 DNA annealing, FRET fluorescence | 0.46% of 360,000 active | P43351 | inhibition, % at 18.7 µM;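 active means every replicate showing at least 50% inhibition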
Target sequence (P43351 whole entry, looked up): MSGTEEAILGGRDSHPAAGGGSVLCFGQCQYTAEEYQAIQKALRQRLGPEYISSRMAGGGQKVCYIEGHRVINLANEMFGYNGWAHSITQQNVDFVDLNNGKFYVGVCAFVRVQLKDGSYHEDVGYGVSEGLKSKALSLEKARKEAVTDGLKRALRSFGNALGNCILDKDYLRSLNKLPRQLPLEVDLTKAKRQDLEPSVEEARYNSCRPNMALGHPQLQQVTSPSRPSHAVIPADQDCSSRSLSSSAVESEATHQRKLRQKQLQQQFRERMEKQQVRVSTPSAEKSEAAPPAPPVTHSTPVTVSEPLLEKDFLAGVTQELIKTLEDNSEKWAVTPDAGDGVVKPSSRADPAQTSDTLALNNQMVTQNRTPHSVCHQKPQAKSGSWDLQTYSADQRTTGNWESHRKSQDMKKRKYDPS
Apaf-1 inh conf = confirmation of Apaf-1 inhibitors. inhibition, % at 20 µM. 25% of 1,800 active. AID 504614. shares compounds with Apaf1 inhib. reconstituted apoptosome, caspase-3 DEVD-Rh110 fluorescence;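 active means mean inhibition of at least 40% at 20 µM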;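 further: plate controls were DMSO wells for no effect and DEVD-CHO caspase inhibitor control wells for full effect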
Rh110 interf inh = Rh110 signal interference in Apaf-1 inhibitor counter-screen; shares compounds with Apaf1 inhib; Rh110 fluorescence interference, quenched caspase reaction; activation (fluorescence interference), % at 20 µM; 1,800 tested, under 10 active; AID 504615;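 active means signal rise of 40% or more at 20 µM, treated as a fluorescence artifact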
Apaf1 inh interf = Apaf-1 inhibitor counter-screen fluorescence artifact; shares compounds with Apaf1 inhib; fluorescence interference counterscreen, Apaf-1 assay format; IC50, µM; 460 tested, under 10 active; AID 588538; call rule not given here
Numbers without * were called inactive; i = inactive; . = no result given.

SMILES	Neddyl block	FID counter	Apaf1 inhib	RAD54 branch	UBC13 inh	RAD52 anneal inh	Apaf-1 inh conf	Rh110 interf inh	others
CCC(C)n1c(NC(=O)c2ccccc2)c(C#N)c2nc3ccccc3nc21 (stereo not drawn)	i	-1	93*	-10	-41	.	33	9
CCOCCCNC(=S)Nc1ccc2nc(N3CCOCC3)cc(C)c2c1	.	1	-1	6	-3	7	.	.
Cc1cc(NS(=O)(=O)c2ccc(NC(=O)c3cc4ccccc4o3)cc2)nc(C)n1	i	-12	-2	.	-9	.	.	.
COc1cccc(NC(=O)N(C)C[C@@H]2Oc3cc(C#Cc4ccc(F)cc4)ccc3S(=O)(=O)N([C@H](C)CO)C[C@@H]2C)c1	.	.	.	-8	.	2	.	.
COc1ccc(NC(=O)Nc2cccc3c2O[C@@H](CN(C)C(=O)Nc2ccccc2)[C@@H](C)CN([C@H](C)CO)C3=O)cc1	.	.	.	.	.	4	.	.
O=C(NCc1ccncn1)[C@@H]1[C@@H](CO)[C@@H]2Cn3c(ccc(-c4cccc(F)c4)c3=O)[C@@H]2N1CC1CC1	.	.	.	-2	.	-16	.	.
CCCN(CC1CC1)c1nc(N)c2c(N)nc(OC)cc2c1C#N	i	-3	93*	.	-3	.	6	1
CCN(CC(=O)Nc1ccc(OC)cc1)C(=O)Cc1ccsc1	i	.	-6	2	-2	-6	.	.
Cc1noc(C)c1NC(=O)Nc1ccc2c(c1)C(=O)N([C@H](C)CO)C[C@H](C)[C@H](CN(C)C(=O)Nc1c(C)noc1C)OCCCC[C@H](C)O2	.	.	.	0	.	13	.	.
N#CC1=C2SCN(Cc3ccccc3)CN2C(=O)CC1c1cccs1 (stereo not drawn)	i	-7	78*	-1	-16	-16	17	-8
Cc1ccc(NC2=C(NC(=O)c3ccccc3)C(=O)c3ccccc3C2=O)cc1Cl	i	2	67*	15	-119	.	64*	7	Apaf1 inh interf=>100
N#C[C@H]1[C@@H](c2ccccc2C2=CCCCC2)[C@H](CO)N1C(=O)c1cccc(F)c1	.	.	.	.	.	7	.	.
C[C@@H]1CN([C@H](C)CO)C(=O)c2cc(NC(=O)Cc3ccccc3)ccc2O[C@@H](C)CCCCO[C@H]1CN(C)S(=O)(=O)c1cn(C)cn1	.	.	.	2	.	.	.	.
CN(CCO)C(=O)c1c(NC(=O)c2ccccc2)sc2c1CCCC2	i	-4	-362	-3	4	-3	.	.
CCN1CCN(c2ccc(S(=O)(=O)N3CCOCC3)cc2NC(=O)CC(C)C)CC1	i	.	50*	0	25	6	37	4
Cc1ccc(S(=O)(=O)N(C)C[C@@H]2Oc3ncc(Br)cc3C(=O)N([C@@H](C)CO)C[C@H]2C)cc1	.	.	.	8	.	0	.	.
CCOc1cc(/C=C2/C(=O)N(c3ccccc3)N=C2C)ccc1OC(=O)c1ccco1	i	2	97*	5	-69	.	21	17
Fc1ccccc1NC(=S)Nc1cccc2cnccc12	i	0	97*	.	-37	-18	12	-4
Cc1noc(C)c1NC(=O)N(C)C[C@@H]1Oc2c(NS(=O)(=O)c3cccs3)cccc2C(=O)N([C@@H](C)CO)C[C@@H]1C	.	.	.	-6	.	-29	.	.
O=C(c1ccncc1)N1CC(=O)N2[C@H](C1)[C@@H](c1ccc(-c3ccccc3)cc1)[C@@H]2CO	.	.	.	.	.	-1	.	.
CN1N=C(C(C)(C)C)CC1=O	.	-3	41*	.	-8	-4	11	7
CC1=NN(c2ccc(S(=O)(=O)O)cc2C)C(=O)C1	i	3	51*	.	-6	0	19	14
CC1=NN(c2ccccc2)C(=O)/C1=C/c1cccs1	i	-1	90*	.	-19	.	12	3
C[C@H]1CN([C@@H](C)CO)C(=O)c2cccc(NC(=O)Nc3ccc(C(F)(F)F)cc3)c2O[C@H]1CN(C)C(=O)Nc1ccc2c(c1)OCO2	.	.	.	-1	.	.	.	.
CCC(=NCc1ccco1)c1c(C(F)(F)F)[nH]n(-c2nc3ccccc3s2)c1=O	i	-5	8	4	-6	.	.	.
SMILES	Neddyl block	FID counter	Apaf1 inhib	RAD54 branch	UBC13 inh	RAD52 anneal inh	Apaf-1 inh conf	Rh110 interf inh	others
C=C(C)Cc1c(C)c(C#N)c2[nH]c3ccccc3n2c1=O	.	-3	62*	0	-14	-26	45*	5	Apaf1 inh interf=>100
Cc1ccc(C)c(S(=O)(=O)/N=C2\C=C(NS(=O)(=O)c3ccccc3)C(=O)c3ccccc32)c1	i	20	78*	-6	-134	-9	59*	18
CC1CCN(C2=C(NS(=O)(=O)c3ccc(Cl)cc3)C(=O)c3ccccc3C2=O)CC1	i	5	46*	-9	-45	-3	15	-21
CC(C)Cn1c(N)c(C(=O)NCC2CCCO2)c2nc3ccccc3nc21 (stereo not drawn)	.	-20	65*	-1	-7	.	30	10
COc1ccc(OC)c2c1C(=O)c1ccccc1C2=O	.	15	63*	.	-38	.	-1	-7
COc1ccc(C(=O)NC[C@H]2O[C@@H](n3cnc4c(N)ncnc43)[C@H](O)[C@@H]2O)cc1OC	i	.	.	4	.	-6	.	.
Cc1ccc(-n2nc3c(N4CCC(C(=O)NCc5ccc(C)o5)CC4)nnc(C)c3c2C)cc1	i	-27	15	5	13	-108	.	.
COc1ccc(C(=O)N2CCC(n3c(C)nc4cc(F)ccc43)CC2)cc1OC	i	-21	3	.	5	.	.	.
CCC(=O)N(C1=C(NC)C(=O)c2ccccc2C1=O)C(C)C	i	-2	69*	.	-83	-4	49*	-1	Apaf1 inh interf=>100
CCc1ccccc1NC(=O)c1cccc(N2C(=O)C3C4CCC(C4)C3C2=O)c1 (stereo not drawn)	i	-10	1	4	6	.	.	.
CCCN1CCN(C(=O)C2CCN(S(=O)(=O)c3c(C)noc3/C=C/c3ccc(C)cc3)CC2)CC1	i	20	61*	-5	20	-1	27	1
FC(F)(F)c1ccccc1NC(=S)Nc1cccc2cnccc12	i	1	.	.	.	-25	.	.
O=C(CC1CC1)N1[C@H](CO)[C@@H](c2ccccc2)C12CN(Cc1ccncc1)C2	.	.	.	.	.	-12	.	.
CCCCOc1ccc(C)cc1CN(CCO)CCO	i	0	-9	-4	0	.	.	.
CCCNC(=O)N1CC2(C1)CN(C(=O)c1ccncc1)[C@@H](CO)c1[nH]c3cc(OC)ccc3c12	.	.	.	.	.	-6	.	.
